In the library only some 0.95% were active in any assay of this set; here they are far more common.
Furin inhibitor: blocks human furin protease activity; purified furin, fluorogenic substrate cleavage; inhibition, % at 20 µM or 30 µM; P09958; 220,000 compounds, 0.061% hits; in the data active = inhibition above about 25%
ABCB1 block: human ABCB1 inhibition, ABCG2 as counter-screen; CCRF-Adr cells, JC-1 efflux, flow cytometry; 190,000 compounds, 0.067% hits; inhibition, % at 6.6 µM; P08183; AID 1326; in the data active = inhibition above about 40%;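 note: 0% = vehicle and 100% = reference inhibitor; higher value means more JC-1 retained so stronger ABCB1 efflux block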
ABCG2 block: human ABCG2 inhibition, ABCB1 as counter-screen; Q9UNQ0; IgMXP3 cells, JC-1 efflux, flow cytometry; inhibition, % at 6.6 µM; 190,000 compounds, 0.1% hits;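 active = inhibition above 80%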;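 note: 0% = DMSO and 100% = nicardipine control wells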
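Read-out basis: Efflux inhibition in percent versus controls | Test system: ABCG2 IgMXP3 and barcoded ABCB1 CCRF-Adr cell mix | Quantity: 3 million cells/mL in well | Schedule: 10 min at 25 °C | Control set: Nicardipine as high control, DMSO as low control | Reagent: JC-1 as fluorescent efflux pump substrate | Signal: Flow cytometry of retained JC-1 fluorescence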
Arbovirus anti: blocks arbovirus infection | inhibition, % at 10 µM | 200,000 compounds, 0.37% hits | AID 1251 | arbovirus infection cell-based antiviral screen; in the data active = inhibition above about 30%
HSV augment: increases HSV replication in cells; 220,000 compounds, 0.005% hits; HSV replication augmentation in cells, fold increase; AID 1956; maximum fold increase; in the data active = maximum fold increase above about 1.5; inconclusive = no clear call, values can overlap the other calls; tested in PC3 cells
p47phox inh: inhibitors of human p47phox binding | P14598 | p47phox/p22phox peptide binding, fluorescence polarization, 2 h | inhibition, % at 24.7 µM | 220,000 compounds, 0.53% hits;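 active = inhibition above about 30%, limit read from the data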;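 note: 0% = p47phox with labelled peptide and 100% = labelled peptide alone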
Target sequence (P14598 whole entry, looked up): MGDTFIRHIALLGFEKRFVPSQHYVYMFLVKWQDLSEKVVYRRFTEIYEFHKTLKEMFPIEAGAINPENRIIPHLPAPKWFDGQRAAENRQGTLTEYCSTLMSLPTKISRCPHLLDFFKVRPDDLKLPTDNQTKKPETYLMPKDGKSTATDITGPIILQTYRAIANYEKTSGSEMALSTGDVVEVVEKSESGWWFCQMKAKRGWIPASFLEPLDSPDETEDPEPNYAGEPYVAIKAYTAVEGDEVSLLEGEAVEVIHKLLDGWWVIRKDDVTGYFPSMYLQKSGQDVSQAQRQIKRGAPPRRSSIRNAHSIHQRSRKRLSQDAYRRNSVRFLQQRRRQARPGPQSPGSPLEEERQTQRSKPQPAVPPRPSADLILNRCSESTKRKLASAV
ABCB1 single pt: confirmation of human ABCB1 transporter inhibitors, ABCG2 counter-screen; inhibition, % at 6.6 µM; shares compounds with ABCG2 block; 270 compounds, 7% hits; AID 1451; CCRF-Adr cells, JC-1 efflux, flow cytometry;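 active = inhibition of pump activity above 50%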;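 note: 0% = DMSO and 100% = nicardipine full pump inhibition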
ABCG2 single pt: confirmation of human ABCG2 transporter inhibitors, ABCB1 counter-screen; inhibition, % at 6.6 µM; IgMXP3 cells, JC-1 efflux, flow cytometry; 270 compounds, 6% hits; shares compounds with ABCG2 block;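 active = inhibition above 50%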;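 note: 0% = DMSO wells and 100% = nicardipine pump inhibitor wells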
IgMXP3 fluor: IgMXP3 autofluorescence flag for ABCG2 confirmation; shares compounds with ABCG2 block; IgMXP3 cells, compound autofluorescence 488/530 nm, flow; active compounds read high; fluorescence at 6.6 µM; 270 compounds, 30% hits; AID 1480;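 active = fluorescence in ABCG2-expressing cells above the plate's control-well mean plus 3 SD, cut at about 15 in these data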;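 note: median cell fluorescence with compound minus that of DMSO-treated control cells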
CCRF-Adr fluor: counter-screen for ABCB1 inhibitors: compound fluorescence in CCRF-Adr cells; 270 compounds, 30% hits; shares compounds with ABCG2 block; compound autofluorescence 488/530 nm, flow cytometry; active compounds read high; fluorescence at 6.6 µM;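 active = fluorescence beyond the plate control mean plus 3 SD, with a fluorescence-to-maximum score over 2, cut at about 25 in these data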
Active calls of the source: *; i = inactive; ? = inconclusive; . = no result shown; + = active, no number.

SMILES	Furin inhibitor	ABCB1 block	ABCG2 block	Arbovirus anti	HSV augment	p47phox inh	ABCB1 single pt	ABCG2 single pt	IgMXP3 fluor	CCRF-Adr fluor
COc1ccc(OC)c(NC(=O)C2COc3ccccc3O2)c1 (stereo not drawn)	-13	1	6	15	i	9	.	.	.	.
Cc1nnc(SC(C)C(=O)Nc2ncc(Cl)cc2Cl)n1Cc1ccccc1 (stereo not drawn)	-15	0	2	-9	i	-8	.	.	.	.
COC(=O)c1cc(NC(=O)c2cccc(Cl)c2)c(=O)oc1/C=C/Nc1cc(C)cc(C)c1	-17	138*	135*	9	?	-236	0	-183	503*	612*
CCN1/C(=C/c2ccc3cc(C)ccc3[n+]2CC)Sc2cc(C)ccc21	-19	10	+	-35	.	-55	114*	8	118*	187*
COc1cccc(C2C(C(=O)Nc3nc4ccccc4s3)=C(C)NC3=C2C(=O)CC(C)(C)C3)c1OC (stereo not drawn)	-24	45*	6	10	i	-15	59*	12	29*	4.3
CCN(CC)C1=CC2=CC(=C(C#N)C#N)CCC2CC1 (stereo not drawn)	2	84*	43	-1	?	62*	24	74*	19*	40*
COc1ccc(OC)c(NC(=O)CSc2ncccc2C(=O)O)c1	-24	1	1	12	i	9	.	.	.	.
CCOc1ccc(-n2c(SCC(=O)Nc3ccccc3CC)nc3n[nH]c(C)c3c2=N)cc1	-28	0	2	6	i	-2	.	.	.	.
CCCn1c(SCC(=O)N2CCCc3ccccc32)nc2c1c(=O)n(C)c(=O)n2C	-26	.	.	.	.	.	.	.	.	.
COCOc1ccc(-c2oc3c(C/C=C(\C)CCC=C(C)C)ccc(O)c3c(=O)c2OCOC)c(OCOC)c1	.	.	.	.	i	.	.	.	.	.
CCN1/C(=C/c2ccc3cc(C)ccc3[n+]2C)Sc2ccc3sccc3c21	-6	1	3	-31	.	-243	.	.	.	.
FC(F)(F)c1ccc(C2NCCc3sccc32)cc1 (stereo not drawn)	-24	2	4	7	i	-6	.	.	.	.
CN(CCC#N)C(=O)COC(=O)c1c2c(nc3ccccc13)/C(=C/c1ccco1)CC2	-9	0	-1	-2	i	-10	.	.	.	.
Cc1ccc(-c2csc3nnc(SCC(=O)Nc4nsc(-c5ccccc5)n4)n23)cc1	-9	8	27	-4	i	-4	.	.	.	.
COc1cc(SC)ccc1C(=O)Nc1ccccc1	-17	-1	84*	4	i	-3	3	36	18*	30*
O=C(NCC1OCCc2ccccc21)c1ccc(NC(=O)c2ccccc2Cl)cc1 (stereo not drawn)	-19	-9	0	-18	i	-9	.	.	.	.
C=CCc1cccc2cc(C(=O)O)c(=O)oc12	-11	0	0	4	i	0	.	.	.	.
COc1cc2nc(CN3CCC(C(O)(c4ccccc4)c4ccccc4)CC3)[nH]c(=O)c2cc1OC	-17	4	18	4	i	3	.	.	.	.
N#CC(C#N)=C1C=C2C=C(N3CCCCC3)CCC2CC1 (stereo not drawn)	-26	170*	51	-11	?	113*	62*	62*	17*	67*
CCOC(=O)c1c(C)nc(SC)c(C#N)c1-c1ccccc1	-15	0	85*	-7	i	5	1	13	-0.29	0.56
CCN(CC)P(=O)(Nc1cccc(C(F)(F)F)c1)c1ccc(N(C)C)cc1NC(=O)c1ccco1 (stereo not drawn)	-32	56*	22	-13	i	-15	62*	13	-0.04	37*
CC(=O)Nc1ccc2c(c1)OCCO2	17	0	3	8	i	.	.	.	.	.
CCOc1ccc(-c2cc(CCCC(=O)NCc3ccc(C)cc3)no2)cc1	-16	-2	0	-8	.	-6	.	.	.	.
CCOc1ccccc1NC(=O)C(OC(=O)c1ccc(O)cc1)c1ccccc1 (stereo not drawn)	-1	1	23	-42	i	-38	.	.	.	.
CCOC(=O)c1cc(-c2ccc(Cl)cc2)nc2onc(C)c12	-19	1	83*	1	.	1	2	37	2.5	9.5
SMILES	Furin inhibitor	ABCB1 block	ABCG2 block	Arbovirus anti	HSV augment	p47phox inh	ABCB1 single pt	ABCG2 single pt	IgMXP3 fluor	CCRF-Adr fluor
Cc1cc(C)c(C(=O)COC(=O)CCNS(=O)(=O)c2c(Cl)cccc2Cl)cc1C	1	3	97*	1	i	-28	10	47	-1.8	-4.9
CC(C)Oc1ccc(N2CC(C(=O)NC3=NCCS3)CC2=O)cc1 (stereo not drawn)	-11	0	7	-3	i	-11	.	.	.	.
CCOc1ccccc1NC(=O)C(OC(=O)c1ccc(N(C)C)cc1)c1ccccc1 (stereo not drawn)	-15	5	117*	4	i	-25	38	63*	2.2	21
CCOc1nc(NCCO)nc(Nc2ccc([N+](=O)[O-])cc2)n1	-1	2	68	-7	i	-10	-1	34	-1.4	-0.59
Cc1ccc(NC(=O)Nc2ccccc2)cc1[N+](=O)[O-]	-22	17	95*	7	i	-19	2	26	-0.99	-2.1
COc1cc(/C=C2/CCc3ccccc3C2=O)cc(OC)c1OC	-12	7	87*	-30	i	-9	2	44	-1.6	-1.7
CC(=O)N(CN1C(=O)c2ccccc2C1=O)c1ccc2c(c1)oc1ccccc12	-16	2	17	-1	.	-9	.	.	.	.
Cc1ccc(Oc2ncccc2C(=O)NC2CCSC2=O)cc1 (stereo not drawn)	-8	0	0	-4	i	-7	.	.	.	.
COc1ccc(/C=N/Nc2cc(=O)n(C)c(=O)n2C)cc1OC	-4	3	88*	-9	i	-9	2	48	23*	7.9
CCN1C(=O)/C(=C/c2ccc(N3CCCC3)cc2)NC1=S	-7	23	79	4	?	-158	19	7	20*	44*

Screening results from PubChem.
